From ChEMBL document CHEMBL4371016, “Proline- and Arginine-Rich Peptides as Flexible Allosteric Modulators of Human Proteasome Activity” (J Med Chem, 2019)
Residues, ends and D or L forms follow the SMILES beside them.

Columns and labels:
[1] = biological target: T1, Proteasome Macropain subunit MB1 (Homo sapiens, UniProt P28074); test: Negative allosteric modulation of SDS-activated human erythrocytes 20S proteasome chymotrypsin like activity using Suc-LLVY-AMC as substrate measured every 2 mins up to 60 mins by fluorescence assay
T1 sequence (P28074 whole entry): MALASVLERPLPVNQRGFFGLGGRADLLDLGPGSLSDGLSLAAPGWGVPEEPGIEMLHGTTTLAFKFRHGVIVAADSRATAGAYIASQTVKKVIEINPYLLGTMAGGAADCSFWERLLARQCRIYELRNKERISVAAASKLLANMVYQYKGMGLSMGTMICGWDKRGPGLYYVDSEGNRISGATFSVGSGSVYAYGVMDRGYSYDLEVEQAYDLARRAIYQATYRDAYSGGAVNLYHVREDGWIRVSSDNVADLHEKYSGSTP
Method in brief: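 1.4 nM CP (0.001 mg/mL) in 50 mM Tris-HCl pH 8.0, activated with 0.005% SDS where stated, otherwise latent. Suc-LLVY-AMC at 100 μM final. AMC fluorescence read every 2 min up to 60 min at 37 °C. Activity relative to DMSO-treated enzyme, from at least three independent replicates. Peptide stocks 10 mM in DMSO.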

Fibroblast = test: Cytotoxicity against human primary fibroblasts assessed as effect on cell viability up to 20 uM after 24 hrs by WST1 assay; assay type: cell-based
Method in brief: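 Primary human fibroblasts GM04390 in DMEM with 10% heat-inactivated FBS and antibiotics, at 3% O2, 5% CO2, 37 °C; seeded at 100 000 cells/mL, switched to Optimem at 24 h, exposed at 48 h to 0.1–20 μM peptide or DMSO for 24 h. Viability read by WST-1 (10% reagent, 4 h), absorbance 450 nm.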

[2] = biological target: T1, Proteasome Macropain subunit MB1; test: Non-competitive mixed-type inhibition of SDS-activated human erythrocytes 20S proteasome chymotrypsin like activity using Suc-LLVY-AMC as substrate measured every 2 mins up to 60 mins by fluorescence assay
Method in brief: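 SDS-activated CP at 1.4 nM. Suc-LLVY-AMC varied from 20 to 200 μM at inhibitor levels of 0.05, 0.1 and 0.2 μM. Fluorescence read kinetically at 37 °C. […] Three independent replicates.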

[3] = biological target: T1, Proteasome Macropain subunit MB1; test: Negative allosteric modulation of 10 uM Rpt5-activated human erythrocytes 20S proteasome chymotrypsin like activity using Suc-LLVY-AMC as substrate measured every 1 min up to 60 mins by fluorescence assay
Method in brief: (§1)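 Suc-LLVY-AMC at 100 μM final. AMC fluorescence read every 1 min for 60 min at 37 °C. Activity relative to DMSO vehicle, at least three independent replicates.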

[4] = biological target: T1, Proteasome Macropain subunit MB1; test: Negative allosteric modulation of 1 uM Rpt5-activated human erythrocytes 20S proteasome chymotrypsin like activity using Suc-LLVY-AMC as substrate measured every 1 min up to 60 mins by fluorescence assay; method in brief: as §1

## CC(C)C[C@H](NC(=O)[C@H](Cc1ccc(O)cc1)NC(=O)[C@@H]1CCCN1C(=O)[C@@H]1CCCN1C(=O)[C@H](CCCNC(=N)N)NC(=O)[C@@H]1CCCN1C(=O)[C@H](CCCNC(=N)N)NC(=O)[C@H](CCCNC(=N)N)NC(=O)[C@@H](N)CCCNC(=N)N)C(=O)N1CCC[C@H]1C(=O)N[C@@H](CCCNC(=N)N)C(=O)N[C@@H](Cc1ccccc1)C(=O)NCC(=O)O (H-RRRPRPPYLPRFG-OH)
[1]; read-out: IC50
  IC50: 0.099 µM

## CC(C)C[C@H](NC(=O)[C@H](Cc1ccc(O)cc1)NC(=O)[C@H](CCCNC(=N)N)NC(=O)[C@H](CCCNC(=N)N)NC(=O)[C@@H](N)CCCNC(=N)N)C(=O)N1CCC[C@H]1C(=O)N[C@@H](CCCNC(=N)N)C(=O)N[C@@H](Cc1c[nH]c2ccccc12)C(=O)NCC(=O)O (H-RRRYLPRWG-OH)
[1]; read-out: IC50
  IC50: 0.111 µM

## CC(C)C[C@H](NC(=O)[C@@H]1CCCN1C(=O)[C@@H]1CCCN1C(=O)[C@@H]1CCCN1C(=O)[C@@H]1CCCN1C(=O)[C@H](CCCNC(=N)N)NC(=O)[C@H](CCCNC(=N)N)NC(=O)[C@@H](N)CCCNC(=N)N)C(=O)N[C@@H](Cc1ccc(O)cc1)C(=O)N[C@@H](C)C(=O)O (H-RRRPPPPLYA-OH)
[1]
  IC50: Not Active

## C[C@H](NC(=O)[C@H](Cc1ccc(O)cc1)NC(=O)[C@H](Cc1ccc(O)cc1)NC(=O)[C@@H]1CCCN1C(=O)[C@@H]1CCCN1C(=O)[C@@H]1CCCN1C(=O)[C@@H]1CCCN1C(=O)[C@H](CCCNC(=N)N)NC(=O)[C@H](CCCNC(=N)N)NC(=O)[C@@H](N)CCCNC(=N)N)C(=O)O (H-RRRPPPPYYA-OH)
Fibroblast
  Activity: Non-Toxic
[1]
  IC50: Not Active

## CC(C)C[C@H](NC(=O)[C@H](Cc1ccc(O)cc1)NC(=O)[C@H](CCCNC(=N)N)NC(=O)[C@H](CCCNC(=N)N)NC(=O)[C@@H](N)CCCNC(=N)N)C(=O)N1CCC[C@H]1C(=O)N[C@@H](CCCNC(=N)N)C(=O)N[C@@H](Cc1c[nH]c2ccccc12)C(=O)NCC(N)=O (H-RRRYLPRWG-NH2)
[1]; read-out: IC50
  IC50: 0.082 µM
[2]
  Ki: 0.0101 µM

## CC(C)C[C@H](NC(=O)[C@H](Cc1ccc(O)cc1)NC(=O)[C@@H]1CCCN1C(=O)[C@@H]1CCCN1C(=O)[C@H](CCCNC(=N)N)NC(=O)[C@@H]1CCCN1C(=O)[C@H](CCCNC(=N)N)NC(=O)[C@H](CCCNC(=N)N)NC(=O)[C@@H](N)CCCNC(=N)N)C(=O)N1CCC[C@H]1C(=O)N[C@@H](CCCNC(=N)N)C(=O)N[C@@H](Cc1c[nH]c2ccccc12)C(=O)NCC(N)=O (H-RRRPRPPYLPRWG-NH2)
[1]; read-out: IC50
  IC50: 0.113 µM

## CC(C)C[C@H](NC(=O)[C@H](Cc1ccc(O)cc1)NC(=O)[C@@H]1CCCN1C(=O)[C@@H]1CCCN1C(=O)[C@H](CCCNC(=N)N)NC(=O)[C@@H]1CCCN1C(=O)[C@H](CCCNC(=N)N)NC(=O)[C@H](CCCNC(=N)N)NC(=O)[C@@H](N)CCCNC(=N)N)C(=O)N1CCC[C@H]1C(=O)N[C@@H](CCCNC(=N)N)C(=O)N[C@@H](Cc1c[nH]c2ccccc12)C(=O)NCC(=O)O (H-RRRPRPPYLPRWG-OH)
[3]
  IC50: 0.5 µM
[1]; read-out: IC50
  IC50: 0.05 µM
[2]
  Ki: 0.0048 µM
[4]
  IC50: 0.56 µM
